# Data taken from ChEMBL document CHEMBL1123850, “Estrogenic affinity labels: synthesis, irreversible receptor binding, and bioactivity of aziridine-substituted hexestrol derivatives” (J Med Chem, 1987).
# Active and inactive are the calls of the source. The rule behind the calls is not given here.
# What was measured:
# MCF7 [1] = assay: Effect on 10e-9 M estradiol stimulation of MCF-7 cell proliferation at 3x10E-7M; potent agonistic; assay type: functional, cell-based; details: Homo sapiens, filed as agonist
# [2] = target: T1, Estrogen receptor (Ovis aries) (UniProt P49885+Q9TU15); assay: Time dependent irreversible binding to estrogen receptor by inactivation-exchange assay; No; assay type: protein assay
# [3] = target: T1, Estrogen receptor (Ovis aries); assay: Time dependent irreversible binding to estrogen receptor by inactivation-exchange assay; Good; assay type: protein assay
# MCF7 [4] = assay: Effect on 10e-9 M estradiol stimulation of MCF-7 cell proliferation at 3E-7M: Weak antagonistic; assay type: functional, cell-based; details: Homo sapiens, filed as antagonist
# MCF7 [5] = assay: Effect on 10e-9 M estradiol stimulation of MCF-7 cell proliferation at 3x10E-7M; very weak; assay type: functional, cell-based; details: Homo sapiens
# Summary of the method: (§1)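 MCF-7 human breast cancer cells kept 1 week in phenol red-free IMEM with 5% charcoal dextran-treated calf serum, then seeded at ca. 0.5 x 10^5 cells/flask. Next day switched to phenol red- and insulin-free medium holding compound, estradiol (10^-9 M), hydroxytamoxifen or 0.1% ethanol vehicle, renewed every 48 h. Cells counted after 8 days. Agonism is growth relative to estradiol; antagonism is suppression of estradiol-stimulated growth.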
# MCF7 [6] = assay: Effect on 10e-9 M estradiol stimulation of MCF-7 cell proliferation at 3x10E-7M;weak agonistic; assay type: functional, cell-based; details: Homo sapiens, filed as partial agonist; summary of the method: as §1
# MCF7 [7] = assay: Effect on 10e-9 M estradiol stimulation of MCF-7 cell proliferation at 3x10E-8M; Agonistic; assay type: functional, cell-based; details: Homo sapiens, filed as agonist
# MCF7 [8] = assay: Effect on 10e-9 M estradiol stimulation of MCF-7 cell proliferation at 4x10E-8M; Agonist; assay type: functional, cell-based; details: Homo sapiens, filed as agonist
# MCF7 [9] = assay: Effect on 10e-9 M estradiol stimulation of MCF-7 cell proliferation at 4x10E-8M; Agonistic; assay type: functional, cell-based; details: Homo sapiens, filed as agonist; summary of the method: as §1
# [10] = target: T1, Estrogen receptor (Ovis aries); assay: Time dependent irreversible binding to estrogen receptor by inactivation-exchange assay; Weak; assay type: protein assay
# MCF7 [11] = assay: Effect on 10e-9 M estradiol stimulation of MCF-7 cell proliferation at 10e-8 M; assay type: functional, cell-based; details: Homo sapiens, filed as agonist
structure (smiles),measurement,setting,value
CC[C@H](c1ccc(O)cc1)[C@@H](C(=O)N1CC1)c1ccc(O)cc1,Activity,MCF7 [1],Agonist
same,Irreversible binding,[2],inactive
CC[C@H](c1ccc(O)cc1)[C@@H](CCCCN1CC1)c1ccc(O)cc1,Irreversible binding,[3],Time-dependent effect
same,Activity,MCF7 [4],Partial antagonist
CC[C@H](c1ccc(O)cc1)[C@@H](CCCCN1CCNCC1)c1ccc(O)cc1,Activity,MCF7 [5],inactive
CC[C@H](c1ccc(O)cc1)[C@@H](C(=O)CCCCN(C)C)c1ccc(O)cc1,Activity,MCF7 [6],Partial agonist
CC[C@H](c1ccc(O)cc1)[C@@H](CSCCCN1CC1)c1ccc(O)cc1,Irreversible binding,[3],Time-dependent effect
same,Activity,MCF7 [7],Agonist
CC[C@H](c1ccc(O)cc1)[C@@H](CSCCN1CC1)c1ccc(O)cc1,Activity,MCF7 [8],Agonist
same,Irreversible binding,[2],inactive
CC[C@H](c1ccc(O)cc1)[C@@H](CSCCCN(C)C)c1ccc(O)cc1,Activity,MCF7 [9],Agonist
CC[C@H](c1ccc(O)cc1)[C@@H](C(=O)OCCCN1CC1)c1ccc(O)cc1,Activity,MCF7 [1],Agonist
same,Irreversible binding,[10],Partially active
CC[C@H](c1ccc(O)cc1)[C@@H](C(=O)OCCN1CC1)c1ccc(O)cc1,Activity,MCF7 [1],Agonist
same,Irreversible binding,[10],Partially active
CC[C@H](c1ccc(O)cc1)[C@@H](C(=O)CCCCN1CC1)c1ccc(O)cc1,Irreversible binding,[3],Time-dependent effect
same,Activity,MCF7 [11],Agonist
